Experimental data from different studies.
Lines come from different studies, so protocols differ.
ABL1 non-phosphorylated: Tyrosine-protein kinase ABL1, non-phosphorylated (ABL1, Homo sapiens, UniProt P00519)
ABL1 F317L phosphorylated: Tyrosine-protein kinase ABL1, phosphorylated (ABL1, Homo sapiens, UniProt P00519, F317L)
ABL1 Q252H non-phosphorylated: Tyrosine-protein kinase ABL1, non-phosphorylated (ABL1, Homo sapiens, UniProt P00519, Q252H)
ABL1 F317I non-phosphorylated: Tyrosine-protein kinase ABL1, non-phosphorylated (ABL1, Homo sapiens, UniProt P00519, F317I)
ABL1 Y253F: Tyrosine-protein kinase ABL1 (ABL1, Homo sapiens, UniProt P00519, Y253F)
ABL1 phosphorylated: Tyrosine-protein kinase ABL1, phosphorylated (ABL1, Homo sapiens, UniProt P00519)
ABL1 T315I phosphorylated: Tyrosine-protein kinase ABL1, phosphorylated (ABL1, Homo sapiens, UniProt P00519, T315I)

| Structure (SMILES) | target | assay | setting | remaining binding [%] |
| --- | --- | --- | --- | --- |
| CNC(=O)c1ccc(Nc2ncc(C(F)(F)F)c(NCc3nccnc3N(C)S(C)(=O)=O)n2)cc1 | ABL1 non-phosphorylated | cell-free assay, competition with immobilised ligand | 0.1 µM | 88 |
| COc1cnc(Nc2cccc(S(N)(=O)=O)c2)nc1N1CCN(c2ccccc2)CC1 | ABL1 F317L phosphorylated | binding, competition with immobilised ligand | 1 µM | 74 |
| N#Cc1ccc(Nc2ccc3[nH]c(=O)[nH]c3c2)c(Cl)c1 | Tyrosine-protein kinase ABL1, non-phosphorylated (ABL1, Homo sapiens, UniProt P00519, F317L) | cell-free assay, competition with immobilised ligand | 1 µM | 100 |
| CCN1CCN(Cc2ccc(C(=O)Nc3ccc(C)c(Oc4ccc5c(c4)CC(=O)N5)c3)cc2C(F)(F)F)CC1 | ABL1 Q252H non-phosphorylated | binding, competition with immobilised ligand | 1 µM | 3 |
| CNCc1ccccc1-c1csc([C@@H](C)Nc2nc(C)nc3cc(OC)c(OC)cc23)c1 | ABL1 F317I non-phosphorylated | binding, competition with immobilised ligand | 1 µM | 100 |
| C[C@@H]1CCN(c2nccc(-c3cnn4ncccc34)n2)C1 | ABL1 Y253F | binding | 1 µM | 88 |
| O=C(c1ccc(Nc2nccc(-c3cc4ccccc4s3)n2)cc1)N1CCC(N2CCCC2)CC1 | ABL1 phosphorylated | binding, competition with immobilised ligand | 1 µM | 21 |
| COC(=O)Nc1nc2ccc(C(=O)c3ccccc3)cc2[nH]1 | ABL1 phosphorylated | cell-free assay, competition with immobilised ligand | 10 µM | 0.9 |
| Cc1cnn2ncc(-c3ccnc(N(C)C)n3)c2c1 | Tyrosine-protein kinase ABL1 (ABL1, Homo sapiens, UniProt P00519, H396P) | binding | 1 µM | 81 |
| Cc1cnc(Nc2ccc(C(=O)N3CCC(N4CCCC4)CC3)cc2)nc1-c1cc2ccccc2s1 | ABL1 non-phosphorylated | binding, competition with immobilised ligand | 1 µM | 2.7 |
| Cn1nc(C(F)(F)F)cc1-c1cnc(N2CCc3cc(S(=O)(=O)Nc4c(F)cc(Cl)cc4F)cc(N4CCCC4=O)c32)nc1 | ABL1 T315I phosphorylated | cell-free assay, competition with immobilised ligand | 1 µM | 82 |
| CN1CCN(c2ccc(Nc3nccc(-c4ccccc4)n3)cc2C(F)(F)F)CC1 | Tyrosine-protein kinase ABL1 (ABL1, Homo sapiens, UniProt P00519, E255K) | binding | 10 µM | 22 |
| c1cnn2ncc(-c3ccnc(N4CCC45COC5)n3)c2c1 | ABL1 Y253F | binding | 1 µM | 59 |
| O=C(NCC1CCOCC1)c1n[nH]cc1NC(=O)c1c(F)cccc1F | ABL1 F317I non-phosphorylated | binding, competition with immobilised ligand | 1 µM | 86 |
| CN(C)c1nccc(-c2cnn3ncccc23)n1 | Tyrosine-protein kinase ABL1 (ABL1, Homo sapiens, UniProt P00519, T315I) | binding | 1 µM | 80 |
| C[C@@H](c1ccc(-n2cnc3c(N)ncnc32)cc1)N1CCc2nn(C)c(Cc3ccccc3)c2C1=O | Tyrosine-protein kinase ABL1, phosphorylated (ABL1, Homo sapiens, UniProt P00519, E255K) | binding, competition with immobilised ligand | 0.1 µM | 70 |
| N[C@H]1CCN(c2nccc(-c3cnn4ncccc34)n2)C1 | ABL1 non-phosphorylated | binding | 1 µM | 91 |
| O=C(c1ccc(Nc2ncc(Cl)c(-c3ccc(Cl)s3)n2)cc1)N1CCC(N2CCCC2)CC1 | ABL1 non-phosphorylated | binding, competition with immobilised ligand | 1 µM | 4.3 |

| Structure (SMILES) | target | assay | setting | remaining binding [%] |
| --- | --- | --- | --- | --- |
| N#Cc1ccccc1CSc1nnc2c(n1)[nH]c1ccccc12 | ABL1 T315I phosphorylated | binding, competition with immobilised ligand | 10 µM | 92 |
| O=C(NCCCN1CCOCC1)c1ccc(Nc2ncc(Cl)c(-c3ccc(Cl)s3)n2)cc1 | ABL1 F317L phosphorylated | binding, competition with immobilised ligand | 1 µM | 80 |
| Nc1ncc2c(n1)-c1c([nH]c3ccc(C#CC4CC4)cc13)CCCC2 | ABL1 Q252H non-phosphorylated | binding, competition with immobilised ligand | 1 µM | 93 |
| O=C(NCCCN1CCOCC1)c1ccc(Nc2nccc(-c3cc4ccccc4s3)n2)cc1 | ABL1 Q252H non-phosphorylated | binding, competition with immobilised ligand | 1 µM | 34 |
| Cn1cc(Cl)c2c(Oc3c(F)cc(Nc4cc(Cl)nc(N)n4)cc3F)ccnc21 | ABL1 F317I non-phosphorylated | binding, competition with immobilised ligand | 0.1 µM | 93 |
| O=C(Nc1c[nH]nc1C(=O)NC1CCNCC1)c1cc(F)cc(F)c1 | ABL1 F317I non-phosphorylated | binding, competition with immobilised ligand | 1 µM | 100 |
| CN(c1nccc(-c2cnn3ncccc23)n1)C1CC1 | ABL1 non-phosphorylated | binding | 1 µM | 100 |
| COc1cnc(Nc2cccc(S(N)(=O)=O)c2)nc1N1CCN(c2ccccc2)C(=O)C1 | ABL1 phosphorylated | binding, competition with immobilised ligand | 1 µM | 93 |
| CC1=C(C#N)C(c2ccc3c(c2)c(NC(=O)c2ccccc2C)nn3C)C(C#N)=C(C)N1 | ABL1 F317I non-phosphorylated | binding, competition with immobilised ligand | 1 µM | 100 |
| CNC(=O)[C@@H]1CC[C@@H](n2c(-c3ccc4cnccc4c3)nc3ccc(C(=O)NCc4cccc(C(N)=O)c4)cc32)C1 | Tyrosine-protein kinase ABL1, non-phosphorylated (ABL1, Homo sapiens, UniProt P00519, T315I) | binding, competition with immobilised ligand | 1 µM | 100 |
| C=CC(=O)N1CCC(C(=O)NCC(=O)N2CCN(c3nc(-c4cnc(N)nc4C(F)F)nc(N4CCOCC4)n3)CC2)CC1 | ABL1 F317I non-phosphorylated | binding, competition with immobilised ligand | 1 µM | 100 |
| c1cncc(-c2cccc(Nc3nccc(NC4CCCCC4)n3)c2)c1 | Tyrosine-protein kinase ABL1, phosphorylated (ABL1, Homo sapiens, UniProt P00519, Y253F) | binding, competition with immobilised ligand | 10 µM | 12 |
| CO[C@@H](C)c1c(Nc2ccc([C@H](N(C)C(=O)C3CCS(=O)(=O)CC3)C(F)(F)F)cc2)cnc2cc(Cl)nn12 | ABL1 F317I non-phosphorylated | binding, competition with immobilised ligand | 1 µM | 100 |
| F[C@@H]1CCN(c2nccc(-c3cnn4ncccc34)n2)C1 | Tyrosine-protein kinase ABL1 (ABL1, Homo sapiens, UniProt P00519, M351T) | binding | 1 µM | 100 |
| C[C@H](c1ccc(F)cc1)N(Cc1cccc(C(=O)O)c1)C(=O)c1cnc2ccccc2c1 | ABL1 T315I phosphorylated | cell-free assay, competition with immobilised ligand | 1 µM | 75 |
| O=C(c1ccc(Nc2ncc(Cl)c(-c3cc4ccccc4s3)n2)cc1)N1CCC(N2CCCC2)CC1 | Tyrosine-protein kinase ABL1, non-phosphorylated (ABL1, Homo sapiens, UniProt P00519, H396P) | binding, competition with immobilised ligand | 1 µM | 1.8 |
| COc1ccnn2ncc(-c3ccnc(N(C)C)n3)c12 | Tyrosine-protein kinase ABL1 (ABL1, Homo sapiens, UniProt P00519, F317I) | binding | 1 µM | 82 |
| COc1ncc2cc3ccccc3nc2c1C#N | ABL1 phosphorylated | cell-free assay, competition with immobilised ligand | 5 µM | 93 |
